Assay results as given in ChEMBL document CHEMBL1127320, “Dual-action cephalosporins incorporating a 3'-tertiary-amine-linked quinolone” (J Med Chem, 1994).
Values after ≈ are worked out from the molar mass of the structure shown.

Columns and labels:
Escherichia coli [1] = experiment: In vitro minimum inhibitory concentration was measured against Escherichia coli 257 strain.; type: functional
Procedure, shortened: (§1)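 Streptococci were tested on brain heart infusion agar plus 20 units/mL catalase, Proteus on Mueller-Hinton with 3% agar, and others on Mueller-Hinton agar. Inocula were 100-fold-diluted overnight cultures, about 3 × 10^4 CFU/spot, read after overnight incubation at 36 °C.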

[2] = target: T1, Penicillin-binding protein 1B (Escherichia coli K-12) (UniProt P02919); experiment: Affinity for penicillin binding protein 1b of Escherichia coli UB1005 (DC0) was evaluated.; design: unit not given here
T1 sequence (whole entry): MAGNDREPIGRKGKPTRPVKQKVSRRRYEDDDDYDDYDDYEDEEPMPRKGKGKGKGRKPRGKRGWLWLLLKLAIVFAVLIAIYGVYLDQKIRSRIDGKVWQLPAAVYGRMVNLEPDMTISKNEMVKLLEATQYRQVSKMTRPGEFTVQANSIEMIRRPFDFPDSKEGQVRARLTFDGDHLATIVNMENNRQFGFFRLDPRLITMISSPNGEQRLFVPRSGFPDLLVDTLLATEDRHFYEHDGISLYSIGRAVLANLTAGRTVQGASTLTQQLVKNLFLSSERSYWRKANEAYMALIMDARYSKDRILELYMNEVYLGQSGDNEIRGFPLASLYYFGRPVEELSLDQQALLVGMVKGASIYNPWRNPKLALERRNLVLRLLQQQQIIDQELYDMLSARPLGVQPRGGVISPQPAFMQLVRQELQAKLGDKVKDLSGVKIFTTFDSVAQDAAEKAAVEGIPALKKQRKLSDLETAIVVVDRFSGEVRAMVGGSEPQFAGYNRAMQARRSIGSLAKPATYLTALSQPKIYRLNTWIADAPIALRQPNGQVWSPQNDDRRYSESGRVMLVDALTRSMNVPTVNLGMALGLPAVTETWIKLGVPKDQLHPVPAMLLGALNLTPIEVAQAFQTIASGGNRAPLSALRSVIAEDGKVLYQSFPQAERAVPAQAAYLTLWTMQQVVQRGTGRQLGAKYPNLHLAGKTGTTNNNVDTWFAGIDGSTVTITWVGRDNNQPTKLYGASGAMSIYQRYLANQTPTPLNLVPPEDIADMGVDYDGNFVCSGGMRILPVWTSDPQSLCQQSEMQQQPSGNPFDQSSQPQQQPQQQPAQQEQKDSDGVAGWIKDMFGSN
Procedure, shortened: (§2)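 Solubilised membranes from sonicated E. coli UB1005 served as the binding-protein source. Binding was read as inhibition of [14C]penicillin G binding.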

Enterobacter cloacae [3] = experiment: In vitro minimum inhibitory concentration was measured against Enterobacter cloacae p99 (beta lactamase producer) strain.; type: functional
Escherichia coli [4] = experiment: Minimum inhibitory concentration for DC2, a permeability mutant
Procedure, shortened: as §1, with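 “MICs were determined by agar dilution with 2-fold dilutions giving final 128–0.0156 µg/mL, extended to 0.000977 µg/mL where needed. Streptococci” for “Streptococci”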

Streptococcus pneumoniae [5] = experiment: In vitro minimum inhibitory concentration was measured against Streptococcus pneumoniae 6301 strain; type: functional; procedure, shortened: as §1
Escherichia coli [6] = experiment: In vitro minimum inhibitory concentration was measured against Escherichia coli TEM-1 (Beta lactamase producer) strain.; type: functional; procedure, shortened: as §1
[7] = target: T2, Penicillin-binding protein 1A (Escherichia coli K-12) (UniProt P02918); experiment: Affinity for penicillin binding protein 1a of Escherichia coli UB1005 (DC0) was evaluated.; design: unit not given here; procedure, shortened: as §2
T2 sequence (whole entry): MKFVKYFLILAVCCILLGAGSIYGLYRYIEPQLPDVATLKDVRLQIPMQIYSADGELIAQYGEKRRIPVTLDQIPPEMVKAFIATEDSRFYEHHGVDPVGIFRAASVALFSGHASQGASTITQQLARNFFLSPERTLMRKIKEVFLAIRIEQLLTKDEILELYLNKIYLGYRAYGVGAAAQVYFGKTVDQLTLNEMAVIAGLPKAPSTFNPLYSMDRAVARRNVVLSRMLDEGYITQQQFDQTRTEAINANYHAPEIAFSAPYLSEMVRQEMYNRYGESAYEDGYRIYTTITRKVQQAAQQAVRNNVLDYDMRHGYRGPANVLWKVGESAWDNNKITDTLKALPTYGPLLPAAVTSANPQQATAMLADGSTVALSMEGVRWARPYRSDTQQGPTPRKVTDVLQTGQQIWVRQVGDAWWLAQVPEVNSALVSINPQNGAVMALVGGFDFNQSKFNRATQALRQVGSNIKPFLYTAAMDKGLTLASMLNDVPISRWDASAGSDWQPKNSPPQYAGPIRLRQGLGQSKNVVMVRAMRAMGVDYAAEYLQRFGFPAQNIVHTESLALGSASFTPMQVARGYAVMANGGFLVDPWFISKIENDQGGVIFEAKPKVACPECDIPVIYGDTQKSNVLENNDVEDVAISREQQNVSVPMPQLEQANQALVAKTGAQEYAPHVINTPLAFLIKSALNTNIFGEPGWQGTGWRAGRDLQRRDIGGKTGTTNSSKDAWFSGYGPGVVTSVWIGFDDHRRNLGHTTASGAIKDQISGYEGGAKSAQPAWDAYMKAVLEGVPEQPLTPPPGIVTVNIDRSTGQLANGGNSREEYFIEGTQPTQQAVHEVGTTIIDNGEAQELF

[8] = target: T3, Peptidoglycan D,D-transpeptidase MrdA (Escherichia coli K-12) (UniProt P0AD65); experiment: Affinity for penicillin binding protein 2 of Escherichia coli UB1005 (DC0) was evaluated.; design: unit not given here; procedure, shortened: as §2
T3 sequence (whole entry): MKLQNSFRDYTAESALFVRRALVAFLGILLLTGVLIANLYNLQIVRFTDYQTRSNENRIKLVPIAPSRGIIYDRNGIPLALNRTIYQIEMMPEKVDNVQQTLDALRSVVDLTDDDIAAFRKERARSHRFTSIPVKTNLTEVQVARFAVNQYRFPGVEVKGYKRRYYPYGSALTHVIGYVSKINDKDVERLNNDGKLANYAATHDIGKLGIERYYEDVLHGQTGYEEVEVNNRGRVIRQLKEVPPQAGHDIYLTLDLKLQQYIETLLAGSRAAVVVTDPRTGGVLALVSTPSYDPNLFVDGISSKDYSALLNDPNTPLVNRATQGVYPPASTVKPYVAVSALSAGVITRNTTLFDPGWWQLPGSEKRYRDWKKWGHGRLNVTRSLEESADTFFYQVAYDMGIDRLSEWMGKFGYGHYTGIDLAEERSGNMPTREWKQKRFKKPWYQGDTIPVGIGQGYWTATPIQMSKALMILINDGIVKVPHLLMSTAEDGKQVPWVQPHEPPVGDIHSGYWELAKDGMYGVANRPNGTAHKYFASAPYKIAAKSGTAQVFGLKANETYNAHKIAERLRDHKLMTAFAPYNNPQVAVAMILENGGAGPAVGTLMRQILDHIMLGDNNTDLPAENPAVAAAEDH

Streptococcus pyogenes = experiment: In vitro minimum inhibitory concentration was measured against Streptococcus pyogenes 4 strain.; type: functional; procedure, shortened: as §1
[9] = test system: Penicillin-binding protein 3 (Escherichia coli); experiment: Affinity for penicillin binding protein 3 of Escherichia coli UB1005 (DC0) was evaluated.; (</=)
Escherichia coli [10] = experiment: Minimum inhibitory concentration against E. coli UB1005 (DC0)
Citrobacter freundii = experiment: In vitro minimum inhibitory concentration was measured against Citrobacter freundii BS-16 (beta lactamase producer) strain.; type: functional
Procedure, shortened: as §1, with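 “MICs were determined by agar dilution with 2-fold dilutions giving final 128–0.0156 µg/mL, extended to 0.000977 µg/mL where needed. Streptococci” for “Streptococci”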

Proteus vulgaris = experiment: In vitro minimum inhibitory concentration was measured against Proteus vulgaris 1028BC (beta lactamase producer) strain.; type: functional; procedure, shortened: as §1
Micrococcus luteus = experiment: In vitro minimum inhibitory concentration was measured against Micrococcus luteus ATCC 9341 strain.; type: functional; procedure, shortened: as §1
Klebsiella pneumoniae [11] = experiment: In vitro minimum inhibitory concentration was measured against Klebsiella pneumoniae A strain.; type: functional; procedure, shortened: as §1
Pseudomonas aeruginosa [12] = experiment: In vitro minimum inhibitory concentration was measured against Pseudomonas aeruginosa 8780 strain.; type: functional; procedure, shortened: as §1
Enterococcus faecalis = experiment: In vitro minimum inhibitory concentration was measured against Enterococcus faecalis ATCC 29212 strain.; type: functional; procedure, shortened: as §1
Proteus mirabilis = experiment: In vitro minimum inhibitory concentration was measured against Proteus mirabilis 90 strain.; type: functional; procedure, shortened: as §1
Escherichia coli [13] = experiment: In vitro minimum inhibitory concentration was measured against Escherichia coli ATCC 25922 strain.; (</=); type: functional
Procedure, shortened: as §1, with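 “MICs were determined by agar dilution with 2-fold dilutions giving final 128–0.0156 µg/mL, extended to 0.000977 µg/mL where needed. Streptococci” for “Streptococci”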

Staphylococcus aureus [14] = experiment: In vitro minimum inhibitory concentration was measured against Staphylococcus aureus smith strain.; type: functional
Pseudomonas aeruginosa [15] = experiment: In vitro minimum inhibitory concentration was measured against Pseudomonas aeruginosa 18S/H strain.; type: functional; procedure, shortened: as §1
[16] = test system: Penicillin-binding protein 3 (Escherichia coli); experiment: Affinity for penicillin binding protein 3 of Escherichia coli UB1005 (DC0) was evaluated.; design: unit not given here
[17] = Half life was measured as degradation by HPLC analysis.; type: ADME
Staphylococcus aureus [18] = experiment: In vitro minimum inhibitory concentration was measured against Staphylococcus aureus 67-0 (Methicillin resistant) strain.; type: functional
Escherichia coli [19] = experiment: In vitro minimum inhibitory concentration was measured against Escherichia coli 257 strain; (</=); type: functional
Procedure, shortened: as §1, with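 “MICs were determined by agar dilution with 2-fold dilutions giving final 128–0.0156 µg/mL, extended to 0.000977 µg/mL where needed. Streptococci” for “Streptococci”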

Serratia marcescens [20] = experiment: In vitro minimum inhibitory concentration was measured against Serratia marcescens 1071(beta lactamase producer) strain.; type: functional; procedure, shortened: as §1
Enterobacter cloacae [21] = experiment: In vitro minimum inhibitory concentration was measured against Enterobacter cloacae 5699 strain.; type: functional
Staphylococcus aureus [22] = experiment: In vitro minimum inhibitory concentration was measured against Staphylococcus aureus 753 (Methicillin resistant) strain.; type: functional
Pseudomonas aeruginosa [23] = experiment: Tested for its efficacy against systemic murine infection caused by Pseudomonas aeruginosa 8780.; type: functional
Procedure, shortened: (§3)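 CD1 Swiss albino mice (18-20 g) were infected intraperitoneally with 0.5 mL of diluted culture. Within 5 min they received 1.0 mL test solution subcutaneously at the dorsal neck, in dilutions spanning 250–0.05 mg/kg. P. aeruginosa groups received a second dose at 3 h. Groups were six mice. ED50 was calculated by Reed–Muench interpolation of cumulative survival.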

Staphylococcus aureus [24] = experiment: Tested for its efficacy against systemic murine infection caused by Staphylococcus aureus smith.; type: functional; procedure, shortened: as §3
Streptococcus pneumoniae [25] = experiment: Tested for its efficacy against systemic murine infection caused by Streptococcus pneumoniae 6301.; type: functional; procedure, shortened: as §3
Serratia marcescens [26] = experiment: Tested for its efficacy against systemic murine infection caused by Serratia marcescens SM.; type: functional; procedure, shortened: as §3
Klebsiella pneumoniae [27] = experiment: Tested for its efficacy against systemic murine infection caused by Klebsiella pneumoniae A; type: functional; procedure, shortened: as §3

Structure (SMILES)	Binding affinity [2]	MIC (Enterobacter cloacae [3]) [µg/mL]	MIC (Escherichia coli [4]) [µg/mL]	MIC (Streptococcus pneumoniae [5]) [µg/mL]	MIC (Escherichia coli [6]) [µg/mL]	Binding affinity [7]	Binding affinity [8]	MIC (Streptococcus pyogenes) [µg/mL]	MIC (Citrobacter freundii) [µg/mL]	MIC (Proteus vulgaris) [µg/mL]	MIC (Micrococcus luteus) [µg/mL]	MIC (Klebsiella pneumoniae [11]) [µg/mL]	MIC (Enterococcus faecalis) [µg/mL]	MIC (Proteus mirabilis) [µg/mL]	MIC (Staphylococcus aureus [18]) [µg/mL]	MIC (Serratia marcescens [20]) [µg/mL]	MIC (Staphylococcus aureus [22]) [µg/mL]	further results
O=C(O)C1=C(CN2CCN(c3cc4c(cc3F)c(=O)c(C(=O)O)cn4C3CC3)CC2)CS[C@@H]2[C@H](NC(=O)[C@H](O)c3ccccc3)C(=O)N12	> 100	0.031 (≈ 0.0457 µM)	2 (≈ 2.95 µM)	0.063 (≈ 0.093 µM)	0.125 (≈ 0.184 µM)	100	> 100	0.031 (≈ 0.0457 µM)	0.125 (≈ 0.184 µM)	0.063 (≈ 0.093 µM)	0.031 (≈ 0.0457 µM)	–	–	–	–	–	–	MIC (Escherichia coli [1]): 0.125 µg/mL (≈ 0.184 µM); Binding affinity [9]: < 0.1; MIC (Escherichia coli [10]): 4 µg/mL (≈ 5.9 µM)
CCN1CCN(C(=O)N[C@@H](C(=O)N[C@@H]2C(=O)N3C(C(=O)O)=C(CN4CCN(c5cc6c(cc5F)c(=O)c(C(=O)O)cn6C5CC5)CC4)CS[C@H]23)c2ccc(O)cc2)C(=O)C1=O	> 100	≤ 0.016	0.25 (≈ 0.29 µM)	0.125 (≈ 0.145 µM)	0.031 (≈ 0.036 µM)	> 100	> 100	0.125 (≈ 0.145 µM)	0.063 (≈ 0.0732 µM)	0.063 (≈ 0.0732 µM)	0.5 (≈ 0.581 µM)	0.5 (≈ 0.581 µM)	16 (≈ 18.6 µM)	1 (≈ 1.16 µM)	16 (≈ 18.6 µM)	0.25 (≈ 0.29 µM)	2 (≈ 2.32 µM)	MIC (Pseudomonas aeruginosa [12]): 8 µg/mL (≈ 9.29 µM); MIC (Escherichia coli [13]): < 0.016 µg/mL; MIC (Staphylococcus aureus [14]): 2 µg/mL (≈ 2.32 µM); MIC (Pseudomonas aeruginosa [15]): 2 µg/mL (≈ 2.32 µM); Binding affinity [16]: 2; half-life [17]: 60 h; MIC (Escherichia coli [19]): < 0.016 µg/mL; MIC (Enterobacter cloacae [21]): 0.125 µg/mL (≈ 0.145 µM)
O=C(O)c1cn(C2CC2)c2cc(N3CCNCC3)c(F)cc2c1=O [CIPROFLOXACIN]	–	–	–	1 (≈ 3.02 µM)	–	–	–	0.5 (≈ 1.51 µM)	0.031 (≈ 0.0936 µM)	–	2 (≈ 6.04 µM)	0.25 (≈ 0.754 µM)	1 (≈ 3.02 µM)	0.063 (≈ 0.19 µM)	0.5 (≈ 1.51 µM)	0.063 (≈ 0.19 µM)	0.25 (≈ 0.754 µM)	ED50 (Pseudomonas aeruginosa [23]): 4 mg/kg; ED50 (Staphylococcus aureus [24]): 3 mg/kg; ED50 (Streptococcus pneumoniae [25]): > 100 mg/kg; ED50 (Serratia marcescens [26]): < 0.5 mg/kg; ED50 (Klebsiella pneumoniae [27]): 1 mg/kg
